Assay results from article PMC6247064 (Cancer Science, 2018).

Test system: Japanese patients with advanced solid tumors
Experiment: Phase 1 study: safety, tolerability, DLT and treatment-emergent adverse events
Format: in vivo, human
Procedure, shortened: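 Open-label single-arm dose levels of 80 or 105 mg/m2 IV were given on day 1 of 14-day cycles, with at most 6 patients per level. Adverse events were graded by CTCAE v4.03. DLTs were related events in cycle 1 meeting predefined hematologic or nonhematologic criteria. Tolerability required a cycle 1 DLT rate <33%. Primary G-CSF prophylaxis was barred during DLT evaluation; G-CSF was allowed for treatment-emergent neutropenia and as secondary prophylaxis.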

SMILES: COc1cccc(OCCCN)c1-c1cc(Nc2cnc(C#N)cn2)n[nH]1 [Prexasertib]
- Serious AE reported in one patient (80 mg/m^2, 2 (anemia and thrombocytopenia) related to study treatment, constipation not): 3 serious AE
- TEAE related to study treatment: Anemia (80 mg/m^2 N = 6, Any grade): 3 (50.0) n (%)
- TEAE related to study treatment: Any (80 mg/m^2 N = 6, Any grade): 6 (100) n (%)
- TEAE related to study treatment: Atrial fibrillation (80 mg/m^2 N = 6, Any grade): 1 (16.7) n (%)
- TEAE related to study treatment: Constipation (80 mg/m^2 N = 6, Any grade): 2 (33.3) n (%)
- TEAE related to study treatment: ECG QT prolonged (80 mg/m^2 N = 6, Any grade): 2 (33.3) n (%)
- TEAE related to study treatment: Fatigue (80 mg/m^2 N = 6, Any grade): 1 (16.7) n (%)
- TEAE related to study treatment: Febrile neutropenia (80 mg/m^2 N = 6, Any grade): 1 (16.7) n (%)
- TEAE related to study treatment: Headache (80 mg/m^2 N = 6, Any grade): 0 n (%)
- TEAE related to study treatment: Hypocalcemia (80 mg/m^2 N = 6, Any grade): 0 n (%)
- TEAE related to study treatment: Leukopenia (80 mg/m^2 N = 6, Any grade): 6 (100) n (%)
- TEAE related to study treatment: Lung infection (80 mg/m^2 N = 6, Any grade): 1 (16.7) n (%)
- TEAE related to study treatment: Lymphocytopenia (80 mg/m^2 N = 6, Any grade): 2 (33.3) n (%)
- TEAE related to study treatment: Nausea (80 mg/m^2 N = 6, Any grade): 2 (33.3) n (%)
- TEAE related to study treatment: Neutropenia (80 mg/m^2 N = 6, Any grade): 5 (83.3) n (%)
- TEAE related to study treatment: Pyrexia (80 mg/m^2 N = 6, Any grade): 1 (16.7) n (%)
- TEAE related to study treatment: Rash (80 mg/m^2 N = 6, Any grade): 1 (16.7) n (%)
- TEAE related to study treatment: Rash maculopapular (80 mg/m^2 N = 6, Any grade): 1 (16.7) n (%)
- TEAE related to study treatment: SVE (supraventricular extrasystoles) (80 mg/m^2 N = 6, Any grade): 1 (16.7) n (%)
- TEAE related to study treatment: Stomatitis (80 mg/m^2 N = 6, Any grade): 1 (16.7) n (%)
- TEAE related to study treatment: Thrombocytopenia (80 mg/m^2 N = 6, Any grade): 4 (66.7) n (%)
- TEAE related to study treatment: Anemia (80 mg/m^2 N = 6, Grade 3): 1 (16.7) n (%)
- TEAE related to study treatment: Any (80 mg/m^2 N = 6, Grade 3): 2 (33.3) n (%)
- TEAE related to study treatment: Atrial fibrillation (80 mg/m^2 N = 6, Grade 3): 0 n (%)
- TEAE related to study treatment: Constipation (80 mg/m^2 N = 6, Grade 3): 0 n (%)
- TEAE related to study treatment: ECG QT prolonged (80 mg/m^2 N = 6, Grade 3): 0 n (%)
- TEAE related to study treatment: Fatigue (80 mg/m^2 N = 6, Grade 3): 0 n (%)
- TEAE related to study treatment: Febrile neutropenia (80 mg/m^2 N = 6, Grade 3): 0 n (%)
- TEAE related to study treatment: Headache (80 mg/m^2 N = 6, Grade 3): 0 n (%)
- TEAE related to study treatment: Hypocalcemia (80 mg/m^2 N = 6, Grade 3): 0 n (%)
- TEAE related to study treatment: Leukopenia (80 mg/m^2 N = 6, Grade 3): 1 (16.7) n (%)
- TEAE related to study treatment: Lung infection (80 mg/m^2 N = 6, Grade 3): 0 n (%)
- TEAE related to study treatment: Lymphocytopenia (80 mg/m^2 N = 6, Grade 3): 1 (16.7) n (%)
- TEAE related to study treatment: Nausea (80 mg/m^2 N = 6, Grade 3): 0 n (%)
- TEAE related to study treatment: Neutropenia (80 mg/m^2 N = 6, Grade 3): 1 (16.7) n (%)
- TEAE related to study treatment: Pyrexia (80 mg/m^2 N = 6, Grade 3): 0 n (%)
- TEAE related to study treatment: Rash (80 mg/m^2 N = 6, Grade 3): 0 n (%)
- TEAE related to study treatment: Rash maculopapular (80 mg/m^2 N = 6, Grade 3): 0 n (%)
- TEAE related to study treatment: SVE (supraventricular extrasystoles) (80 mg/m^2 N = 6, Grade 3): 0 n (%)
- TEAE related to study treatment: Stomatitis (80 mg/m^2 N = 6, Grade 3): 0 n (%)
- TEAE related to study treatment: Thrombocytopenia (80 mg/m^2 N = 6, Grade 3): 2 (33.3) n (%)
- TEAE related to study treatment: Anemia (80 mg/m^2 N = 6, Grade 3 + 4): 2 (33.3) n (%)
- TEAE related to study treatment: Any (80 mg/m^2 N = 6, Grade 3 + 4): 6 (100) n (%)
- TEAE related to study treatment: Atrial fibrillation (80 mg/m^2 N = 6, Grade 3 + 4): 0 n (%)
- TEAE related to study treatment: Constipation (80 mg/m^2 N = 6, Grade 3 + 4): 0 n (%)
- TEAE related to study treatment: ECG QT prolonged (80 mg/m^2 N = 6, Grade 3 + 4): 0 n (%)
- TEAE related to study treatment: Fatigue (80 mg/m^2 N = 6, Grade 3 + 4): 0 n (%)
- TEAE related to study treatment: Febrile neutropenia (80 mg/m^2 N = 6, Grade 3 + 4): 1 (16.7) n (%)
- TEAE related to study treatment: Headache (80 mg/m^2 N = 6, Grade 3 + 4): 0 n (%)
- TEAE related to study treatment: Hypocalcemia (80 mg/m^2 N = 6, Grade 3 + 4): 0 n (%)
- TEAE related to study treatment: Leukopenia (80 mg/m^2 N = 6, Grade 3 + 4): 4 (66.7) n (%)
- TEAE related to study treatment: Lung infection (80 mg/m^2 N = 6, Grade 3 + 4): 0 n (%)
- TEAE related to study treatment: Lymphocytopenia (80 mg/m^2 N = 6, Grade 3 + 4): 1 (16.7) n (%)
- TEAE related to study treatment: Nausea (80 mg/m^2 N = 6, Grade 3 + 4): 0 n (%)
- TEAE related to study treatment: Neutropenia (80 mg/m^2 N = 6, Grade 3 + 4): 4 (66.7) n (%)
- TEAE related to study treatment: Pyrexia (80 mg/m^2 N = 6, Grade 3 + 4): 0 n (%)
- TEAE related to study treatment: Rash (80 mg/m^2 N = 6, Grade 3 + 4): 0 n (%)
- TEAE related to study treatment: Rash maculopapular (80 mg/m^2 N = 6, Grade 3 + 4): 0 n (%)
- TEAE related to study treatment: SVE (supraventricular extrasystoles) (80 mg/m^2 N = 6, Grade 3 + 4): 0 n (%)
- TEAE related to study treatment: Stomatitis (80 mg/m^2 N = 6, Grade 3 + 4): 0 n (%)
- TEAE related to study treatment: Thrombocytopenia (80 mg/m^2 N = 6, Grade 3 + 4): 3 (50.0) n (%)
- TEAE related to study treatment: Anemia (80 mg/m^2 N = 6, Grade 4): 1 (16.7) n (%)
- TEAE related to study treatment: Any (80 mg/m^2 N = 6, Grade 4): 4 (66.7) n (%)
- TEAE related to study treatment: Atrial fibrillation (80 mg/m^2 N = 6, Grade 4): 0 n (%)
- TEAE related to study treatment: Constipation (80 mg/m^2 N = 6, Grade 4): 0 n (%)
- TEAE related to study treatment: ECG QT prolonged (80 mg/m^2 N = 6, Grade 4): 0 n (%)
- TEAE related to study treatment: Fatigue (80 mg/m^2 N = 6, Grade 4): 0 n (%)
